{
  "source": "ChEMBL document CHEMBL4325828",
  "about": "“The Design, Synthesis, and Characterizations of Spore Germination Inhibitors Effective against an Epidemic Strain of Clostridium difficile” (J Med Chem, 2018)",
  "tested_on": "Clostridioides difficile",
  "experiment": "Antibacterial activity against Clostridium difficile R20291 assessed as inhibition of spore germination by measuring heat activated spore germination levels at 125 uM in presence of 6 mM taurocholate and 12 mM glycine measured every minute for 2 hrs by standard optical density assay relative to control",
  "format": "functional",
  "set-up": "scale not given: the % may be the effect or the level left",
  "method_in_brief": "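R20291 spores were screened at a single 125 µM concentration, with germination followed as the fall in absorbance at 580 nm. Compounds not soluble at 125 µM by visual inspection were discarded. Inhibition is relative to untreated spore samples.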",
  "data": [
    {"smiles": "C[C@H](CCC(=O)NCCCO)[C@H]1CC[C@H]2[C@@H]3[C@H](O)C[C@@H]4C[C@H](O)CC[C@]4(C)[C@H]3C[C@H](O)[C@]12C", "values": [
      {"measurement": "Activity", "value": 92, "unit": "%"}
    ]},
    {"smiles": "C[C@H](CCC(=O)NCCCN1C(=O)C(=O)c2ccccc21)[C@H]1CC[C@H]2[C@@H]3[C@H](O)C[C@@H]4C[C@H](O)CC[C@]4(C)[C@H]3C[C@H](O)[C@]12C", "values": [
      {"measurement": "Activity", "value": 95, "unit": "%"}
    ]},
    {"smiles": "COc1ccc(CCNC(=O)CC[C@@H](C)[C@H]2CC[C@H]3[C@@H]4[C@H](O)C[C@@H]5C[C@H](O)CC[C@]5(C)[C@H]4C[C@H](O)[C@]23C)c(OC)c1", "values": [
      {"measurement": "Activity", "value": 101, "unit": "%"}
    ]},
    {"smiles": "C[C@H](CCC(=O)NCCCCNC(=O)OC(C)(C)C)[C@H]1CC[C@H]2[C@@H]3[C@H](O)C[C@@H]4C[C@H](O)CC[C@]4(C)[C@H]3C[C@H](O)[C@]12C", "values": [
      {"measurement": "Activity", "value": 117, "unit": "%"}
    ]},
    {"smiles": "CCOC(=O)CCCNC(=O)CC[C@@H](C)[C@H]1CC[C@H]2[C@@H]3[C@H](O)C[C@@H]4C[C@H](O)CC[C@]4(C)[C@H]3C[C@H](O)[C@]12C", "values": [
      {"measurement": "Activity", "value": 95, "unit": "%"}
    ]},
    {"smiles": "C[C@H](CCC(=O)NCCCN1C(=O)c2ccccc2C1=O)[C@H]1CC[C@H]2[C@@H]3[C@H](O)C[C@@H]4C[C@H](O)CC[C@]4(C)[C@H]3C[C@H](O)[C@]12C", "values": [
      {"measurement": "Activity", "value": 82, "unit": "%"}
    ]},
    {"smiles": "COC(=O)C(NC(=O)CC[C@@H](C)[C@H]1CC[C@H]2[C@@H]3[C@H](O)C[C@@H]4C[C@H](O)CC[C@]4(C)[C@H]3C[C@H](O)[C@]12C)C(C)C", "note": "(stereo partly drawn)", "values": [
      {"measurement": "Activity", "value": 100, "unit": "%"}
    ]},
    {"smiles": "C[C@H](CCC(=O)NCCC#N)[C@H]1CC[C@H]2[C@@H]3[C@H](O)C[C@@H]4C[C@H](O)CC[C@]4(C)[C@H]3C[C@H](O)[C@]12C", "values": [
      {"measurement": "Activity", "value": 112, "unit": "%"}
    ]},
    {"smiles": "C[C@H](CCC(=O)NCCc1cccs1)[C@H]1CC[C@H]2[C@@H]3[C@H](O)C[C@@H]4C[C@H](O)CC[C@]4(C)[C@H]3C[C@H](O)[C@]12C", "values": [
      {"measurement": "Activity", "value": 93, "unit": "%"}
    ]},
    {"smiles": "C[C@H](CCC(=O)NCCN1CCCC1)[C@H]1CC[C@H]2[C@@H]3[C@H](O)C[C@@H]4C[C@H](O)CC[C@]4(C)[C@H]3C[C@H](O)[C@]12C", "values": [
      {"measurement": "Activity", "value": 101, "unit": "%"}
    ]},
    {"smiles": "C[C@H](CCC(=O)NC(CCC(=O)O)C(=O)O)[C@H]1CC[C@H]2[C@@H]3[C@H](O)C[C@@H]4C[C@H](O)CC[C@]4(C)[C@H]3C[C@H](O)[C@]12C", "note": "(stereo partly drawn)", "values": [
      {"measurement": "Activity", "value": 114, "unit": "%"}
    ]},
    {"smiles": "C[C@H](CCC(=O)NCCCN)[C@H]1CC[C@H]2[C@@H]3[C@H](O)C[C@@H]4C[C@H](O)CC[C@]4(C)[C@H]3C[C@H](O)[C@]12C.Cl", "values": [
      {"measurement": "Activity", "value": 124, "unit": "%"}
    ]},
    {"smiles": "C[C@H](CCC(=O)NCCCCN)[C@H]1CC[C@H]2[C@@H]3[C@H](O)C[C@@H]4C[C@H](O)CC[C@]4(C)[C@H]3C[C@H](O)[C@]12C.Cl", "values": [
      {"measurement": "Activity", "value": 104, "unit": "%"}
    ]},
    {"smiles": "C[C@H](CCC(=O)NCCc1ccccc1)[C@H]1CC[C@H]2[C@@H]3[C@H](O)C[C@@H]4C[C@H](O)CC[C@]4(C)[C@H]3C[C@H](O)[C@]12C", "values": [
      {"measurement": "Activity", "value": 104, "unit": "%"}
    ]},
    {"smiles": "C[C@H](CCC(=O)NCCN1C(=O)c2ccccc2C1=O)[C@H]1CC[C@H]2[C@@H]3[C@H](O)C[C@@H]4C[C@H](O)CC[C@]4(C)[C@H]3C[C@H](O)[C@]12C", "values": [
      {"measurement": "Activity", "value": 78, "unit": "%"}
    ]},
    {"smiles": "C[C@H](CCC(=O)NCC(c1ccccc1)c1ccccc1)[C@H]1CC[C@H]2[C@@H]3[C@H](O)C[C@@H]4C[C@H](O)CC[C@]4(C)[C@H]3C[C@H](O)[C@]12C", "values": [
      {"measurement": "Activity", "value": 101, "unit": "%"}
    ]},
    {"smiles": "C[C@H](CCC(=O)NC(Cc1ccccc1)C(=O)O)[C@H]1CC[C@H]2[C@@H]3[C@H](O)C[C@@H]4C[C@H](O)CC[C@]4(C)[C@H]3C[C@H](O)[C@]12C", "note": "(stereo partly drawn)", "values": [
      {"measurement": "Activity", "value": 108, "unit": "%"}
    ]},
    {"smiles": "COC(=O)C(Cc1ccccc1)NC(=O)CC[C@@H](C)[C@H]1CC[C@H]2[C@@H]3[C@H](O)C[C@@H]4C[C@H](O)CC[C@]4(C)[C@H]3C[C@H](O)[C@]12C", "note": "(stereo partly drawn)", "values": [
      {"measurement": "Activity", "value": 84, "unit": "%"}
    ]}
  ]
}
